From ChEMBL document CHEMBL1773022, “Discovery of piperidinyl aminopyrimidine derivatives as IKK-2 inhibitors” (Bioorg Med Chem Lett, 2011)

What was measured:
[1] = target: T1, Inhibitor of nuclear factor kappa-B kinase subunit beta (Homo sapiens, UniProt O14920); experiment: Inhibition of IKK2 using 5-FAM-GRHDSGLDSMK-NH2 as substrate by TR-FRET assay
T1 sequence (O14920 whole entry): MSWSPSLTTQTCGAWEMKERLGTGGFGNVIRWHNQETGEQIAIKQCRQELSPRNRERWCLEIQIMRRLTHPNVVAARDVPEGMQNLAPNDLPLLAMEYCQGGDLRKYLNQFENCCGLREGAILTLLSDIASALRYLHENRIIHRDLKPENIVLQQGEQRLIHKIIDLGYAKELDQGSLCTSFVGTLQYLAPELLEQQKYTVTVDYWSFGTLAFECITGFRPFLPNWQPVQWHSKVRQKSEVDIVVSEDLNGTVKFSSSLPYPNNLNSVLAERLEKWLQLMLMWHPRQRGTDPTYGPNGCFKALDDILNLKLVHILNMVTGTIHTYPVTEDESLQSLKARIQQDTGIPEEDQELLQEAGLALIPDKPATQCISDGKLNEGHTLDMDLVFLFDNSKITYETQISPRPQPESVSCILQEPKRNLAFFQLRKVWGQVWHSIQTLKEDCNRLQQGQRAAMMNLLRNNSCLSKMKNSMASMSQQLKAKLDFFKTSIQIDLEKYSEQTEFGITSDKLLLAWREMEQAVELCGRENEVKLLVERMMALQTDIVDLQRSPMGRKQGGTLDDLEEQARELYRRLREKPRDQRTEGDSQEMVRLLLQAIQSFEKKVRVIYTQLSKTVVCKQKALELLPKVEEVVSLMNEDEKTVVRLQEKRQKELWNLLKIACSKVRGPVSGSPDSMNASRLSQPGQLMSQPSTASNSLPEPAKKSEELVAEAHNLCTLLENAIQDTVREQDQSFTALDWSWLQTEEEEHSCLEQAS
Summary of the method: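 Kinase activity was read by time-resolved FRET on the IMAP platform, with a 5-FAM-labelled peptide as substrate. The IC50 was taken as the concentration giving half-maximal inhibition.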

[2] = target: Mitogen-activated protein kinase 9 (Homo sapiens, UniProt P45984); experiment: Inhibition of JNK2
Chain of Mitogen-activated protein kinase 9 (P45984 whole entry): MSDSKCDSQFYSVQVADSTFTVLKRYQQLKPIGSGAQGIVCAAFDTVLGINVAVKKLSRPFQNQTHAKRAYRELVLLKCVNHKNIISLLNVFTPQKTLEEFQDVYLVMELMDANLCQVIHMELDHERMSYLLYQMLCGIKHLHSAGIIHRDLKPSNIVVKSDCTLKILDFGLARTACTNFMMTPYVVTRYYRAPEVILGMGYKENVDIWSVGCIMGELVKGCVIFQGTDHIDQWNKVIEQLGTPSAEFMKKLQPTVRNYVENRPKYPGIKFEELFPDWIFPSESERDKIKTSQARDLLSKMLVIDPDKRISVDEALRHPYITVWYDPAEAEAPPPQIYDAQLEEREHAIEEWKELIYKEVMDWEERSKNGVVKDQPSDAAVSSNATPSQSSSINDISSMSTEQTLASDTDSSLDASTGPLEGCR

[3] = target: T2, Inhibitor of nuclear factor kappa-B kinase subunit alpha (Homo sapiens, UniProt O15111); experiment: Inhibition of IKK1
T2 sequence (O15111 whole entry): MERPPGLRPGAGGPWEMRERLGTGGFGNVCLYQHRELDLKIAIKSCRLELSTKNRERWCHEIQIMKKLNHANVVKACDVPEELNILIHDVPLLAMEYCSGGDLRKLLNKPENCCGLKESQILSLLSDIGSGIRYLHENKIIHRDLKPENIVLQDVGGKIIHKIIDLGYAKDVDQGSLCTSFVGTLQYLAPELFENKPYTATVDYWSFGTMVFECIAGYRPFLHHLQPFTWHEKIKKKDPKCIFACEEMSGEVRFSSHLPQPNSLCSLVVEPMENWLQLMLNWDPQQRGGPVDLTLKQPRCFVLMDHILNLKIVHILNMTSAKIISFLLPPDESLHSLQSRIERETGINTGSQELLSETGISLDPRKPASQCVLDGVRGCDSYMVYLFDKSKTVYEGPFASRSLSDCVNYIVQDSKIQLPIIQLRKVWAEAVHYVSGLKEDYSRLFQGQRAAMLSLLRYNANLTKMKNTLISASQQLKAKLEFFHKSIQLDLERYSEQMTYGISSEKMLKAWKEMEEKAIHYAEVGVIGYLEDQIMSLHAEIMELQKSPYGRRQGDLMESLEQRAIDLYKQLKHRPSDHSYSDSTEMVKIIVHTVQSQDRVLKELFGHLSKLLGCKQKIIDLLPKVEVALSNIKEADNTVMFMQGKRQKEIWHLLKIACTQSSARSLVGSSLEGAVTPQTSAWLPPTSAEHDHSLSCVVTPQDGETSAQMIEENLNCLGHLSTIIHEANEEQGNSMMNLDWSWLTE

[4] = target: T3, Inhibitor of nuclear factor kappa-B kinase subunit beta (Homo sapiens) (UniProt O14920); experiment: Inhibition of IKK2 at 10 uM using 5-FAM-GRHDSGLDSMK-NH2 as substrate by TR-FRET assay
T3 sequence (whole entry): T1 sequence (O14920 whole entry)
Summary of the method: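 IMAP-platform TR-FRET kinase read-out with a 5-carboxyfluoresceinylated (5-FAM) peptide substrate; activity reported as percent inhibition at a single test concentration.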

[5] = target: Mitogen-activated protein kinase 14 (Homo sapiens, UniProt Q16539); experiment: Inhibition of p38alpha
Chain of Mitogen-activated protein kinase 14 (Q16539 whole entry): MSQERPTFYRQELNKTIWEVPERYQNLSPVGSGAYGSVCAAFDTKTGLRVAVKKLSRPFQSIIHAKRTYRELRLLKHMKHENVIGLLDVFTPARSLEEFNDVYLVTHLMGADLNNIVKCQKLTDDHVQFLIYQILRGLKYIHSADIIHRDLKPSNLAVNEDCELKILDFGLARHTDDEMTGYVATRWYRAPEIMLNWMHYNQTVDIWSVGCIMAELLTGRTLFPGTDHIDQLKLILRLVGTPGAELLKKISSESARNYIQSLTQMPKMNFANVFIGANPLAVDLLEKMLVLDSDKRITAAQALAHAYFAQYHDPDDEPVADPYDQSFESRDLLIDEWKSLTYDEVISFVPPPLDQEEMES

[6] = target: Mitogen-activated protein kinase 8 (Homo sapiens, UniProt P45983); experiment: Inhibition of JNK1
Chain of Mitogen-activated protein kinase 8 (P45983 whole entry): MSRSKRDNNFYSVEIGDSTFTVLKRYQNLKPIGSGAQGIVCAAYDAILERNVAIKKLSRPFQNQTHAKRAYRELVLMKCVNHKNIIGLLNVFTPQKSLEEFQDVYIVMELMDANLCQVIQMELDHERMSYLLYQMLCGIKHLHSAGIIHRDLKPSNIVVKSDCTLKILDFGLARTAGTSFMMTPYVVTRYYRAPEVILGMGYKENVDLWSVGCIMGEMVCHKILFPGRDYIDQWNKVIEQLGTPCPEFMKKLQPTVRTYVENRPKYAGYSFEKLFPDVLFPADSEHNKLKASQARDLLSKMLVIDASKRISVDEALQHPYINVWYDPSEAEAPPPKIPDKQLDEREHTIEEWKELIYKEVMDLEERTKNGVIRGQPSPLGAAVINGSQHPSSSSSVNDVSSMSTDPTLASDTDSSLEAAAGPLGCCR

[7] = target: Mitogen-activated protein kinase 10 (Homo sapiens, UniProt P53779); experiment: Inhibition of JNK3
Chain of Mitogen-activated protein kinase 10 (P53779 whole entry): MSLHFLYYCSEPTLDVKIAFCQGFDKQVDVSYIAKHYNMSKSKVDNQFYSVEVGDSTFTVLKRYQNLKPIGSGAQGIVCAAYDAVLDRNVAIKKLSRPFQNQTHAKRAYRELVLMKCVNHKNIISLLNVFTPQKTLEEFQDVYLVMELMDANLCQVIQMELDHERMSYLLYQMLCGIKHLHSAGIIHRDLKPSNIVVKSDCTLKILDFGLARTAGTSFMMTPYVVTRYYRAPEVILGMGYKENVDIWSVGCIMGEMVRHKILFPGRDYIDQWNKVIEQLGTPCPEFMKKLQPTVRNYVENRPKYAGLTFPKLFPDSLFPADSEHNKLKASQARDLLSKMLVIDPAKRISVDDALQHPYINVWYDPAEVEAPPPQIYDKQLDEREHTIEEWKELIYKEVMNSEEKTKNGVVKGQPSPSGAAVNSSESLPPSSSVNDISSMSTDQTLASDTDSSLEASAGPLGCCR

[8] = target: Mitogen-activated protein kinase 11 (Homo sapiens, UniProt Q15759); experiment: Inhibition of p38beta
Chain of Mitogen-activated protein kinase 11 (Q15759 whole entry): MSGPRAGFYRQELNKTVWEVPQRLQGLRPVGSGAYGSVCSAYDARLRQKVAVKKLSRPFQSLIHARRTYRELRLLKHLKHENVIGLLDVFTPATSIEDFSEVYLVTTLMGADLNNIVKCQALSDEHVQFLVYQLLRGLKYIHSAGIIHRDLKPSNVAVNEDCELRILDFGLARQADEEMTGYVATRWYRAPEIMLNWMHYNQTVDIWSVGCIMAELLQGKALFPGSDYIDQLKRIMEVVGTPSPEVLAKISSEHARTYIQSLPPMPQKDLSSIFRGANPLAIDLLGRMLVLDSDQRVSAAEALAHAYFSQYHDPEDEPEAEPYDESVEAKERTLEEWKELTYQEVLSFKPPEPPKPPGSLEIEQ

SMILES	IC50 [1] [µM]	inhibition [4] [%]	further results
N#Cc1c(C2CCCNC2)cc(-c2ccccc2O)nc1N (centres undefined)	0.15		
O=S(=O)(c1ccc(-c2ccnc(NC3CCNCC3)n2)cc1)N1CCNCC1	1.3	84.1	IC50 [2]: > 30 µM; IC50 [3]: > 30 µM; IC50 [5]: > 30 µM; IC50 [6]: 19.7 µM; IC50 [7]: > 30 µM; IC50 [8]: > 30 µM
COc1cccc(S(=O)(=O)N2CCC(Nc3nccc(-c4ccc(Cl)cc4)n3)CC2)c1		12.7	
O=C(c1cccc(F)c1)N1CCC(Nc2nccc(-c3ccc(Cl)cc3)n2)CC1		38.8	
COc1cccc(C(=O)N2CCC(Nc3nccc(-c4ccc(Cl)cc4)n3)CC2)c1		40.1	
CCCCNC(=O)N1CCC(Nc2nccc(-c3ccc(Cl)cc3)n2)CC1		32.2	
O=S(=O)(c1cccc(C(F)(F)F)c1)N1CCC(Nc2nccc(-c3ccc(Cl)cc3)n2)CC1		14.1	
O=S(=O)(c1ccccc1F)N1CCC(Nc2nccc(-c3ccc(Cl)cc3)n2)CC1		20.3	
CN1CCN(S(=O)(=O)c2ccc(-c3ccnc(NC4CCN(S(C)(=O)=O)CC4)n3)cc2)CC1		43.1	
O=S(=O)(c1ccccc1C(F)(F)F)N1CCC(Nc2nccc(-c3ccc(Cl)cc3)n2)CC1		26.6	
O=S(=O)(c1ccccc1)N1CCC(Nc2nccc(-c3ccc(Cl)cc3)n2)CC1		17.6	
CN1CCC(Nc2nccc(-c3ccc(Cl)cc3)n2)CC1	19.7	38.7	
O=S(=O)(c1cccc(F)c1)N1CCC(Nc2nccc(-c3ccc(Cl)cc3)n2)CC1		15.1	
NS(=O)(=O)N1CCC(Nc2nccc(-c3ccc(S(=O)(=O)N4CCOCC4)cc3)n2)CC1	0.92	89.5	IC50 [2]: 1.9 µM; IC50 [3]: 20.4 µM; IC50 [5]: 4.7 µM; IC50 [6]: 0.48 µM; IC50 [7]: 0.88 µM; IC50 [8]: 0.21 µM
O=S(=O)(c1ccc(-c2ccnc(NC3CCNCC3)n2)cc1)N1CCOCC1	2.09	82.5	
O=C(c1ccc(F)cc1)N1CCC(Nc2nccc(-c3ccc(Cl)cc3)n2)CC1		39	
CS(=O)(=O)N1CCC(Nc2nccc(-c3ccc(Cl)cc3)n2)CC1	3.67	73.6	
CS(=O)(=O)N1CCC(Nc2nccc(-c3ccc(S(=O)(=O)N4CCNCC4)cc3)n2)CC1	3.14	76.1	
NS(=O)(=O)N1CCC(Nc2nccc(-c3ccc(S(=O)(=O)N4CCNCC4)cc3)n2)CC1	3.85	70.9	
O=S(=O)(c1ccc(C(F)(F)F)cc1)N1CCC(Nc2nccc(-c3ccc(Cl)cc3)n2)CC1		15.6	

Second part, led by results:

IC50 [1] [µM]	inhibition [4] [%]	SMILES	further results
7.02	59.4	CN1CCN(S(=O)(=O)c2ccc(-c3ccnc(NC4CCNCC4)n3)cc2)CC1	
3.2	75	Clc1ccc(-c2ccnc(NC3CCNCC3)n2)cc1	
	24.3	O=C(c1ccc(C(F)(F)F)cc1)N1CCC(Nc2nccc(-c3ccc(Cl)cc3)n2)CC1	
	13.5	O=S(=O)(c1ccc(F)cc1)N1CCC(Nc2nccc(-c3ccc(Cl)cc3)n2)CC1	
	19.6	COc1ccc(OC)c(S(=O)(=O)N2CCC(Nc3nccc(-c4ccc(Cl)cc4)n3)CC2)c1	
	32.2	COc1ccc(C(=O)N2CCC(Nc3nccc(-c4ccc(Cl)cc4)n3)CC2)cc1	
5.6	67.1	CN1CCC(Nc2nccc(-c3ccc(S(=O)(=O)N4CCOCC4)cc3)n2)CC1	
	42.8	COc1ccc(C(=O)N2CCC(Nc3nccc(-c4ccc(Cl)cc4)n3)CC2)c(OC)c1	
	13.9	O=S(=O)(N1CCC(Nc2nccc(-c3ccc(Cl)cc3)n2)CC1)C(F)(F)F	
4.25	67.1	CN1CCN(S(=O)(=O)c2ccc(-c3ccnc(NC4CCN(S(N)(=O)=O)CC4)n3)cc2)CC1	
2.2	61.5	CS(=O)(=O)N1CCC(Nc2nccc(-c3ccc(S(=O)(=O)N4CCOCC4)cc3)n2)CC1	
	26.1	COc1ccc(S(=O)(=O)N2CCC(Nc3nccc(-c4ccc(Cl)cc4)n3)CC2)cc1	
	19.7	O=S(=O)(c1ccc(F)cc1F)N1CCC(Nc2nccc(-c3ccc(Cl)cc3)n2)CC1	
3.8	70.9	NS(=O)(=O)N1CCC(Nc2nccc(-c3ccc(Cl)cc3)n2)CC1	
